Data from ChEMBL document CHEMBL2062453, “Lead optimization through VLAK protocol: new annelated pyrrolo-pyrimidine derivatives as antitumor agents” (2012).

Columns and labels:
Format in all cases: functional
HT-29 = experiment: Cytotoxicity against human HT-29 cells assessed as cell growth at 10 uM after 48 hrs by SRB assay relative to control; settings: HT-29, 48 h, read-out: Activity
In short: (§1)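 NCI primary screen of about 60 human tumour lines. Cells inoculated and preincubated, then a single test concentration added and cultures incubated 48 h. Result given as percent growth (G%) of treated versus untreated control cells.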

SR = experiment: Cytotoxicity against human SR cells assessed as cell growth at 10 uM after 48 hrs by SRB assay relative to control; settings: read-out: Activity
In short: (§2)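 NCI single-dose primary screen across about 60 human tumour lines. Each line was inoculated and preincubated on microtiter plates, then exposed to one concentration of agent for 48 h. Growth is reported as percent growth (G%) of treated cells versus untreated control cells.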

SF-295 = experiment: Cytotoxicity against human SF295 cells assessed as cell growth at 10 uM after 48 hrs by SRB assay relative to control; settings: SF-295, 48 h, read-out: Activity
KM12 = experiment: Cytotoxicity against human KM12 cells assessed as cell growth at 10 uM after 48 hrs by SRB assay relative to control; settings: KM12, 48 h, read-out: Activity; in short: as §1
SF-539 = experiment: Cytotoxicity against human SF539 cells assessed as cell growth at 10 uM after 48 hrs by SRB assay relative to control; settings: SF-539, 48 h, read-out: Activity
CCRF-CEM = experiment: Cytotoxicity against human CCRF-CEM cells assessed as cell growth at 10 uM after 48 hrs by SRB assay relative to control; settings: read-out: Activity; in short: as §1
MDA-MB-231 = experiment: Cytotoxicity against human MDA-MB-231 cells assessed as cell growth at 10 uM after 48 hrs by SRB assay relative to control; settings: MDA-MB-231, 48 h, read-out: Activity; in short: as §1
SK-OV-3 = experiment: Cytotoxicity against human SKOV3 cells assessed as cell growth at 10 uM after 48 hrs by SRB assay relative to control; settings: SK-OV-3, 48 h, read-out: Activity
LOX IMVI = experiment: Cytotoxicity against human LOXIMVI cells assessed as cell growth at 10 uM after 48 hrs by SRB assay relative to control; settings: read-out: Activity; in short: as §1
CAKI-1 = experiment: Cytotoxicity against human Caki1 cells assessed as cell growth at 10 uM after 48 hrs by SRB assay relative to control; settings: CAKI-1, 48 h, read-out: Activity; in short: as §1
HOP-92 = experiment: Cytotoxicity against human HOP92 cells assessed as cell growth at 10 uM after 48 hrs by SRB assay relative to control; settings: HOP-92, 48 h, read-out: Activity; in short: as §1
SK-MEL-28 = experiment: Cytotoxicity against human SK-MEL-28 cells assessed as cell growth at 10 uM after 48 hrs by SRB assay relative to control; settings: SK-MEL-28, 48 h, read-out: Activity
SK-MEL-2 = experiment: Cytotoxicity against human SK-MEL-2 cells assessed as cell growth at 10 uM after 48 hrs by SRB assay relative to control; settings: SK-MEL-2, 48 h, read-out: Activity
OVCAR-5 = experiment: Cytotoxicity against human OVCAR5 cells assessed as cell growth at 10 uM after 48 hrs by SRB assay relative to control; settings: OVCAR-5, 48 h, read-out: Activity
NCI/ADR-RES = experiment: Cytotoxicity against human NCI/ADR-RES cells assessed as cell growth at 10 uM after 48 hrs by SRB assay relative to control; settings: read-out: Activity
ACHN = experiment: Cytotoxicity against human ACHN cells assessed as cell growth at 10 uM after 48 hrs by SRB assay relative to control; settings: read-out: Activity; in short: as §1
PC-3 = experiment: Cytotoxicity against human PC3 cells assessed as cell growth at 10 uM after 48 hrs by SRB assay relative to control; settings: PC-3, 48 h, read-out: Activity
OVCAR-4 = experiment: Cytotoxicity against human OVCAR4 cells assessed as cell growth at 10 uM after 48 hrs by SRB assay relative to control; settings: OVCAR-4, 48 h, read-out: Activity
UO-31 = experiment: Cytotoxicity against human UO31 cells assessed as cell growth at 10 uM after 48 hrs by SRB assay relative to control; settings: UO-31, 48 h, read-out: Activity; in short: as §2
U-251 = experiment: Cytotoxicity against human U251 cells assessed as cell growth at 10 uM after 48 hrs by SRB assay relative to control; settings: U-251, 48 h, read-out: Activity; in short: as §2
Hs-578T = experiment: Cytotoxicity against human Hs578T cells assessed as cell growth at 10 uM after 48 hrs by SRB assay relative to control; settings: read-out: Activity; in short: as §1
A498 = experiment: Cytotoxicity against human A498 cells assessed as cell growth at 10 uM after 48 hrs by SRB assay relative to control; settings: A498, 48 h, read-out: Activity; in short: as §1
SNB-19 = experiment: Cytotoxicity against human SNB19 cells assessed as cell growth at 10 uM after 48 hrs by SRB assay relative to control; settings: SNB-19, 48 h, read-out: Activity
HCC 2998 = experiment: Cytotoxicity against human HCC2998 cells assessed as cell growth at 10 uM after 48 hrs by SRB assay relative to control; settings: HCC 2998, 48 h, read-out: Activity; in short: as §1
SF-268 = experiment: Cytotoxicity against human SF268 cells assessed as cell growth at 10 uM after 48 hrs by SRB assay relative to control; settings: SF-268, 48 h, read-out: Activity
NCI-H23 = experiment: Cytotoxicity against human NCI-H23 cells assessed as cell growth at 10 uM after 48 hrs by SRB assay relative to control; settings: NCI-H23, 48 h, read-out: Activity
MCF7 = experiment: Cytotoxicity against human MCF7 cells assessed as cell growth at 10 uM after 48 hrs by SRB assay relative to control; settings: MCF7, 48 h, read-out: Activity; in short: as §1
T47D = experiment: Cytotoxicity against human T47D cells assessed as cell growth at 10 uM after 48 hrs by SRB assay relative to control; settings: read-out: Activity; in short: as §2

CSC1=Nc2c(c(C)c(C)n2CCCC(=O)O)C2=NC(=O)CN12
growth at 10 µM (HT-29): 108% | growth at 10 µM (SR): 122% | growth at 10 µM (SF-295): 122% | growth at 10 µM (KM12): 112% | growth at 10 µM (SF-539): 86% | growth at 10 µM (CCRF-CEM): 105% | growth at 10 µM (MDA-MB-231): 100% | growth at 10 µM (SK-OV-3): 113% | growth at 10 µM (LOX IMVI): 93% | growth at 10 µM (CAKI-1): 112% | growth at 10 µM (HOP-92): 92% | growth at 10 µM (SK-MEL-28): 110% | growth at 10 µM (SK-MEL-2): 111% | growth at 10 µM (OVCAR-5): 117% | growth at 10 µM (NCI/ADR-RES): 114% | growth at 10 µM (ACHN): 108% | growth at 10 µM (PC-3): 98% | growth at 10 µM (OVCAR-4): 104% | growth at 10 µM (UO-31): 88% | growth at 10 µM (U-251): 107% | growth at 10 µM (Hs-578T): 114% | growth at 10 µM (A498): 86% | growth at 10 µM (SNB-19): 107% | growth at 10 µM (HCC 2998): 118% | growth at 10 µM (SF-268): 114% | growth at 10 µM (NCI-H23): 109% | growth at 10 µM (MCF7): 95% | growth at 10 µM (T47D): 103%

CSC1=Nc2c(c(C)c(-c3ccccc3)n2CCCN2CCN(C)CC2)C2=NC(=O)CN12
growth at 10 µM (HT-29): 98% | growth at 10 µM (SR): 70% | growth at 10 µM (SF-295): 110% | growth at 10 µM (KM12): 99% | growth at 10 µM (SF-539): 86% | growth at 10 µM (CCRF-CEM): 86% | growth at 10 µM (MDA-MB-231): 82% | growth at 10 µM (SK-OV-3): 96% | growth at 10 µM (LOX IMVI): 93% | growth at 10 µM (CAKI-1): 92% | growth at 10 µM (SK-MEL-28): 103% | growth at 10 µM (SK-MEL-2): 92% | growth at 10 µM (OVCAR-5): 99% | growth at 10 µM (NCI/ADR-RES): 98% | growth at 10 µM (ACHN): 90% | growth at 10 µM (OVCAR-4): 89% | growth at 10 µM (UO-31): 78% | growth at 10 µM (U-251): 101% | growth at 10 µM (Hs-578T): 75% | growth at 10 µM (A498): 93% | growth at 10 µM (SNB-19): 96% | growth at 10 µM (HCC 2998): 100% | growth at 10 µM (SF-268): 88% | growth at 10 µM (NCI-H23): 94% | growth at 10 µM (MCF7): 86% | growth at 10 µM (T47D): 80%

CCOC(=O)CCCn1c(C)c(C)c2c1N=C(SC)N1CC(=O)N=C21
growth at 10 µM (HT-29): 109% | growth at 10 µM (SR): 119% | growth at 10 µM (SF-295): 113% | growth at 10 µM (KM12): 154% | growth at 10 µM (SF-539): 95% | growth at 10 µM (CCRF-CEM): 100% | growth at 10 µM (MDA-MB-231): 112% | growth at 10 µM (SK-OV-3): 127% | growth at 10 µM (LOX IMVI): 101% | growth at 10 µM (CAKI-1): 108% | growth at 10 µM (HOP-92): 89% | growth at 10 µM (SK-MEL-28): 114% | growth at 10 µM (SK-MEL-2): 113% | growth at 10 µM (OVCAR-5): 125% | growth at 10 µM (NCI/ADR-RES): 112% | growth at 10 µM (ACHN): 110% | growth at 10 µM (PC-3): 103% | growth at 10 µM (OVCAR-4): 100% | growth at 10 µM (UO-31): 81% | growth at 10 µM (U-251): 105% | growth at 10 µM (Hs-578T): 120% | growth at 10 µM (A498): 115% | growth at 10 µM (SNB-19): 108% | growth at 10 µM (HCC 2998): 129% | growth at 10 µM (SF-268): 132% | growth at 10 µM (NCI-H23): 117% | growth at 10 µM (MCF7): 96% | growth at 10 µM (T47D): 95%

CSC1=Nc2c(c(C)c(-c3ccccc3)n2CCCC(=O)O)C2=NC(=O)CN12
growth at 10 µM (HT-29): 97% | growth at 10 µM (SF-295): 105% | growth at 10 µM (KM12): 100% | growth at 10 µM (SF-539): 92% | growth at 10 µM (CCRF-CEM): 102% | growth at 10 µM (MDA-MB-231): 107% | growth at 10 µM (SK-OV-3): 114% | growth at 10 µM (LOX IMVI): 77% | growth at 10 µM (CAKI-1): 70% | growth at 10 µM (HOP-92): 95% | growth at 10 µM (SK-MEL-28): 84% | growth at 10 µM (SK-MEL-2): 117% | growth at 10 µM (OVCAR-5): 98% | growth at 10 µM (NCI/ADR-RES): 98% | growth at 10 µM (ACHN): 89% | growth at 10 µM (PC-3): 94% | growth at 10 µM (OVCAR-4): 92% | growth at 10 µM (UO-31): 82% | growth at 10 µM (U-251): 90% | growth at 10 µM (Hs-578T): 106% | growth at 10 µM (A498): 109% | growth at 10 µM (SNB-19): 104% | growth at 10 µM (HCC 2998): 106% | growth at 10 µM (SF-268): 96% | growth at 10 µM (NCI-H23): 105% | growth at 10 µM (MCF7): 94% | growth at 10 µM (T47D): 106%
